According to ChEMBL document CHEMBL1138683 (J Med Chem, 2004):

Key:
Mus musculus [1] = assay: Anti convulsant activity administered intra peritoneally to mouse for subcutaneous metrazol test at 0.5 h with dose of 300 mg/kg; 0/1= No of animals protected /No of animals tested; type: functional
[2] = Anti convulsant activity administered intra peritoneally to mouse for toxicity at 4 hr with dose of 30 mg/kg; 0/2= No of animals exhibiting toxicity /No of animals tested; type: organism-based; parameters: dose 30 mg/kg; details: in vivo, ip
Mus musculus [3] = assay: Anti convulsant activity administered intra peritoneally to mouse at maximal electroshock test at 4 hr after the drug administered with dose of 30 mg/kg; 0/1= No of animals protected /No of animals tested; type: functional
Rattus norvegicus [4] = assay: Anticonvulsant activity after oral administration of 30 mg/kg dose after 4 hr in rats; + means 25% of the animals protected; type: functional, organism-based; parameters: dose 30 mg/kg
Procedure, shortened: (§1)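 Oral dosing of rats at a single dose, compound dissolved or suspended in 0.5% methylcellulose. Protection in the MES or scMet test checked 15 min, 30 min, 1 h, 2 h and 4 h after dosing. Scored as 25/50/75/100% of animals protected (+ to ++++), – for none.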

Mus musculus [5] = assay: Anti convulsant activity administered intra peritoneally to mouse for subcutaneous metrazol test at 4 hr after the drug administered with dose of 30 mg/kg; 0/1= No of animals protected /No of animals tested; type: functional; details: route intraperitoneal
Mus musculus [6] = assay: Anti convulsant activity administered intra peritoneally to mouse at maximal electroshock test at 4 hr after the drug administered with dose of 100 mg/kg; 0/3= No of animals protected /No of animals tested; type: functional
Mus musculus [7] = assay: Anti convulsant activity administered intra peritoneally to mouse at maximal electroshock test at 0.5 hr after the drug administered with dose of 300 mg/kg; 1/1= No of animals protected /No of animals tested; type: functional
[8] = Anti convulsant activity administered intra peritoneally to mouse for toxicity at 0.5 hr with dose of 300 mg/kg; 2/4= No of animals exhibiting toxicity /No of animals tested; type: organism-based; parameters: dose 300 mg/kg; details: in vivo, ip
Mus musculus [9] = assay: Anti convulsant activity administered intra peritoneally to mouse for subcutaneous metrazol test at 4 hr after the drug administered with dose of 100 mg/kg; 0/1= No of animals protected /No of animals tested; type: functional
Mus musculus [10] = assay: Anti convulsant activity administered intra peritoneally to mouse for subcutaneous metrazol test at 4 hr with dose of 300 mg/kg; 0/1= No of animals protected /No of animals tested; type: functional
Mus musculus [11] = assay: Anti convulsant activity administered intra peritoneally to mouse for toxicity at 4 hr with dose of 30 mg/kg; 0/3= No of animals exhibiting toxicity /No of animals tested; type: functional
[12] = Anti convulsant activity administered intra peritoneally to mouse for toxicity at 4 hr with dose of 100 mg/kg; 1/4= No of animals exhibiting toxicity /No of animals tested; type: organism-based; parameters: dose 100 mg/kg; details: in vivo, ip
[13] = Anti convulsant activity administered intra peritoneally to mouse for toxicity at 0.5 hr with dose of 30 mg/kg; 0/4= No of animals exhibiting toxicity /No of animals tested; type: organism-based; parameters: dose 30 mg/kg; details: in vivo, ip
[14] = Anti convulsant activity administered intra peritoneally to mouse for toxicity at 4 hr with dose of 300 mg/kg; 1/4= No of animals exhibiting toxicity /No of animals tested; type: organism-based; parameters: dose 300 mg/kg; details: in vivo, ip
Mus musculus [15] = assay: Anti convulsant activity administered intra peritoneally to mouse for subcutaneous metrazol test at 0.5 hr with dose of 30 mg/kg; 0/1= No of animals protected /No of animals tested; type: functional
Mus musculus [16] = assay: Anti convulsant activity administered intra peritoneally to mouse at maximal electroshock test at 0.5 h after the drug administered with dose of 30 mg/kg; 0/1= No of animals protected /No of animals tested; type: functional
[17] = Anti convulsant activity administered intra peritoneally to mouse for toxicity at 0.5 hr with dose of 100 mg/kg; 0/8= No of animals exhibiting toxicity /No of animals tested; type: organism-based; parameters: dose 100 mg/kg; details: in vivo, ip
Rattus norvegicus [18] = assay: Toxicity after oral administration of 100 mg/kg dose in rats; + means 25% of the […]; type: functional, organism-based; parameters: dose 100 mg/kg
Procedure, shortened: (§2)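 Rats dosed orally with compound dissolved or suspended in 0.5% methylcellulose (0.04 mL per 10 g body weight). Anticonvulsant protection (MES or scMet) and toxicity scored at 15 min, 30 min, 1 h, 2 h and 4 h after dosing. Graded in steps of 25% of animals protected or showing toxicity.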

Rattus norvegicus [19] = assay: Anticonvulsant activity after oral administration of 100 mg/kg dose after 1 hr in rats; + means 25% of the animals protected; type: functional, organism-based; parameters: dose 100 mg/kg; procedure, shortened: as §1
[20] = Toxicity after oral administration of 100 mg/kg dose in rats; + means 25% of the animals exhibit toxicity; type: organism-based; parameters: dose 100 mg/kg, route oral; details: rat, in vivo; procedure, shortened: as §2
Mus musculus [21] = assay: Anti convulsant activity administered intra peritoneally to mouse for subcutaneous metrazol test at 0.5 hr with dose of 100 mg/kg; 0/1= No of animals protected /No of animals tested; type: functional
[22] = Anticonvulsant activity after oral administration of 100 mg/kg dose after 30 min in rats; ++ means 50% of the animals protected; type: organism-based; parameters: dose 100 mg/kg, route oral; details: rat, in vivo, 0.5 h; procedure, shortened: as §1
[23] = Anti convulsant activity administered intra peritoneally to mouse for toxicity at 0.5 hr with dose of 300 mg/kg; 4/4= No of animals exhibiting toxicity /No of animals tested; type: organism-based; parameters: dose 300 mg/kg; details: in vivo, ip
Mus musculus [24] = assay: Anti convulsant activity administered intra peritoneally to mouse at maximal electroshock test at 0.5 h after the drug administered with dose of 300 mg/kg; 0/1= No of animals protected /No of animals tested; type: functional
[25] = Anti convulsant activity administered intra peritoneally to mouse for toxicity at 4 hr with dose of 300 mg/kg; 0/2= No of animals exhibiting toxicity /No of animals tested; type: organism-based; parameters: dose 300 mg/kg; details: in vivo, ip
[26] = Anti convulsant activity administered intra peritoneally to mouse for toxicity at 0.5 hr with dose of 100 mg/kg; 7/8= No of animals exhibiting toxicity /No of animals tested; type: organism-based; parameters: dose 100 mg/kg; details: in vivo, ip
Rattus norvegicus [27] = assay: Anticonvulsant activity after oral administration of 100 mg/kg dose after 4 hr in rats; +means 25% of the animals protected; type: functional, organism-based; parameters: dose 100 mg/kg; procedure, shortened: as §1
Mus musculus [28] = assay: Anti convulsant activity administered intra peritoneally to mouse at maximal electroshock test at 0.5 hr after the drug administered with dose of 100 mg/kg; 0/3= No of animals protected /No of animals tested; type: functional
Mus musculus [29] = assay: Anti convulsant activity administered intra peritoneally to mouse at maximal electroshock test at 4 hr after the drug administered with dose of 300 mg/kg; 0/1= No of animals protected /No of animals tested; type: functional

SMILES | Activity (Mus musculus [1]) | Toxicity [2] | Activity (Mus musculus [3]) | Activity (Mus musculus [5]) | Activity (Mus musculus [6]) | Activity (Mus musculus [9]) | Activity (Mus musculus [10]) | Toxicity [12] | Toxicity [13] | Activity (Mus musculus [15]) | Activity (Mus musculus [16]) | further results
CC1(C)C(C(=O)NN)C1(C)C | 0 | 0 | 0 | 0 | 0 | 0 | 0 | 1 | 0 | 0 | 0 | Activity (Rattus norvegicus [4]): 25% of the animals protected; Activity (Mus musculus [7]): 1; Toxicity [8]: 2; Activity (Mus musculus [11]): 0; Toxicity [14]: 1; Toxicity [17]: 0
CCN(CCO)C(=O)C1C(C)(C)C1(C)C | 0 | 0 | 0 | 0 | 0 | 0 | 0 | 1 | 0 | 0 | 0 | Toxicity (Rattus norvegicus [18]): 25% of the animals exhibit toxicity; Activity (Rattus norvegicus [19]): 25% of the animals protected; Toxicity [20]: 25% of the animals exhibit toxicity; Activity (Mus musculus [21]): 0; Activity [22]: 25% of the animals protected; Toxicity [23]: 4; Activity (Mus musculus [24]): 0; Toxicity [25]: 0; Toxicity [26]: 7; Activity (Rattus norvegicus [27]): 25% of the animals protected; Activity (Mus musculus [28]): 0; Activity (Mus musculus [29]): 0
